In brackets after ≈: the same amount, converted by molar mass. Starred links: 1 amine or outer side, 2 acyl side, 3 side chain; linkers in the order of their positions; H or OH if unused. Positions of bridges follow the written chain, without caps; N, C: chain ends. Non-standard residues stand in square brackets, D forms with d. Residues, ends and D or L forms follow the SMILES beside them. *: point of attachment. pTerphenylCO(4''-OnC5H11) = CCCCCOc1ccc(-c2ccc(-c3ccc(C(=O)*)cc3)cc2)cc1; Orn(4R-OH,5R-OH) = O=C([C@H](C[C@@H](O)[C@@H](O)N[*:3])N[*:1])[*:2]; hTyr(3S-OH,4S-OH) = N[C@H](C(=O)O)[C@H](O)[C@@H](O)c1ccc(O)cc1; Pro(3S-OH,4S-Me) = C[C@H]1CN[C@H](C(=O)O)[C@H]1O; Hyp = O=C(O)[C@@H]1C[C@@H](O)CN1
Columns and labels:
Nakaseomyces glabratus [1] = experiment: Ratio of IC50 for Candida glabrata wild type 1,3-beta-glucan synthase to IC50 for Candida glabrata 1,3-beta-glucan synthase mutant
Nakaseomyces glabratus [2] = experiment: Antifungal activity against Candida glabrata isolate 3168 expressing wild type Fks1p and Fks2p by CLSI method in presence of 50% human serum; type: functional
Procedure, shortened: (§1)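 Broth microdilution MIC per CLSI M27-A3 in RPMI 1640 supplemented with 50% serum. Caspofungin and micafungin stocks in sterile water; anidulafungin stock in 100% DMSO; stocks kept at −86°C.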

Nakaseomyces glabratus [3] = experiment: Antifungal activity against Candida glabrata isolate 3169 expressing Fks1p D632E mutant and wild type Fks2p by CLSI method; type: functional
Procedure, shortened: (§2)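 Broth microdilution MIC per CLSI M27-A3 in RPMI 1640 medium without serum. Caspofungin and micafungin stocks in sterile water; anidulafungin stock in 100% DMSO; stocks kept at −86°C.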

Nakaseomyces glabratus [4] = experiment: Antifungal activity against Candida glabrata isolate 5847 expressing Fks1p S629P mutant and wild type Fks2p by CLSI method in presence of 50% human serum; type: functional; procedure, shortened: as §1
Nakaseomyces glabratus [5] = experiment: Antifungal activity against Candida glabrata isolate 42971 expressing Fks1p D632Y mutant and Fks2p R1377STOP mutant by CLSI method in presence of 50% human serum; type: functional; procedure, shortened: as §1
1,3-beta-glucan synthase [6] = target: 1,3-beta-glucan synthase (Candida glabrata, UniProt F5BCZ9, W1375L); experiment: Inhibition of Candida glabrata isolate 5416 1,3-beta-D-glucan synthase wild type Fks1p/Fks2p W1375L mutant; design: species or system Nakaseomyces glabratus
Procedure, shortened: (§3)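 Cells grown in YPD broth at 35°C with vigorous shaking to early stationary phase. Membrane protein extracted and glucan synthase partially purified by product entrapment. Filtration polymerization assay measured [3H]glucose incorporation into product, started by adding enzyme. Echinocandin serial dilutions spanned 0.01–10,000 ng/ml, with 1% DMSO controls for anidulafungin. IC50 from variable-slope sigmoidal fit.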

Nakaseomyces glabratus [7] = experiment: Antifungal activity against Candida glabrata isolate 5416 expressing wild type Fks1p and Fks2p W1375L mutant by CLSI method; type: functional; procedure, shortened: as §2
Nakaseomyces glabratus [8] = experiment: Antifungal activity against Candida glabrata isolate 234 expressing wild type Fks1p and Fks2p F659V mutant by CLSI method; type: functional; procedure, shortened: as §2
Nakaseomyces glabratus [9] = experiment: Antifungal activity against Candida glabrata isolate 21900 expressing Fks1p D632G mutant and wild type Fks2p by CLSI method in presence of 50% human serum; type: functional; procedure, shortened: as §1
1,3-beta-glucan synthase [10] = target: 1,3-beta-glucan synthase (Candida glabrata, UniProt F5BCZ9, D666E); experiment: Inhibition of Candida glabrata isolate 42031 1,3-beta-D-glucan synthase wild type Fks1p/Fks2p D666E mutant; design: species or system Nakaseomyces glabratus; procedure, shortened: as §3
Nakaseomyces glabratus [11] = experiment: Antifungal activity against Candida glabrata isolate 5847 expressing Fks1p S629P mutant and wild type Fks2p by CLSI method; type: functional; procedure, shortened: as §2
Nakaseomyces glabratus [12] = experiment: Antifungal activity against Candida glabrata isolate 42971 expressing Fks1p D632Y mutant and Fks2p R1377STOP mutant by CLSI method; type: functional; procedure, shortened: as §2
Nakaseomyces glabratus [13] = experiment: Antifungal activity against Candida glabrata isolate 41026 expressing wild type Fks1p and Fks2p F659S mutant by CLSI method; type: functional; procedure, shortened: as §2
Nakaseomyces glabratus [14] = experiment: Antifungal activity against Candida glabrata isolate 21900 expressing Fks1p D632G mutant and wild type Fks2p by CLSI method; type: functional
1,3-beta-glucan synthase [15] = target: 1,3-beta-glucan synthase (Candida glabrata, UniProt F5BCZ9, P667T); experiment: Inhibition of Candida glabrata isolate 51916 1,3-beta-D-glucan synthase wild type Fks1p/Fks2p P667T mutant; design: species or system Nakaseomyces glabratus; procedure, shortened: as §3
Nakaseomyces glabratus [16] = experiment: Antifungal activity against Candida glabrata isolate 5416 expressing wild type Fks1p and Fks2p W1375L mutant by CLSI method in presence of 50% human serum; type: functional; procedure, shortened: as §1
Nakaseomyces glabratus [17] = experiment: Antifungal activity against Candida glabrata isolate 3830 expressing wild type Fks1p and Fks2p S663P mutant by CLSI method in presence of 50% human serum; type: functional; procedure, shortened: as §1
[18] = target: 1,3-beta-glucan synthase component FKS1 (Candida glabrata, UniProt E2GKZ4, D632G); experiment: Inhibition of Candida glabrata isolate 21900 1,3-beta-D-glucan synthase Fks1p D632G mutant/wild type Fks2p; design: species or system Nakaseomyces glabratus; procedure, shortened: as §3
Nakaseomyces glabratus [19] = experiment: Antifungal activity against Candida glabrata isolate 42031 expressing wild type Fks1p and Fks2p D666E mutant by CLSI method; type: functional; procedure, shortened: as §2
1,3-beta-glucan synthase [20] = target: 1,3-beta-glucan synthase (Candida glabrata, UniProt F5BCZ9, F659S); experiment: Inhibition of Candida glabrata isolate 41026 1,3-beta-D-glucan synthase wild type Fks1p/Fks2p F659S mutant; design: species or system Nakaseomyces glabratus; procedure, shortened: as §3
[21] = target: 1,3-beta-glucan synthase component FKS1 (Candida glabrata, UniProt E2GKZ4, F625S); experiment: Inhibition of Candida glabrata isolate 42997 1,3-beta-D-glucan synthase Fks1p F625S mutant/wild type Fks2p; design: species or system Nakaseomyces glabratus; procedure, shortened: as §3
Nakaseomyces glabratus [22] = experiment: Antifungal activity against Candida glabrata isolate 31498 expressing wild type Fks1p and Fks2p F659 deletion mutant by CLSI method; type: functional; procedure, shortened: as §2
[23] = Inhibition of Candida glabrata isolate 218 wild type 1,3-beta-D-glucan synthase; design: species or system Nakaseomyces glabratus; procedure, shortened: as §3
Nakaseomyces glabratus [24] = experiment: Antifungal activity against Candida glabrata isolate 41026 expressing wild type Fks1p and Fks2p F659S mutant by CLSI method in presence of 50% human serum; type: functional; procedure, shortened: as §1
[25] = Inhibition of Candida glabrata isolate 31498 1,3-beta-D-glucan synthase wild type Fks1p/Fks2p F659 deletion mutant; design: species or system Nakaseomyces glabratus; procedure, shortened: as §3
Nakaseomyces glabratus [26] = experiment: Antifungal activity against Candida glabrata isolate 3169 expressing Fks1p D632E mutant and wild type Fks2p by CLSI method in presence of 50% human serum; type: functional; procedure, shortened: as §1
Nakaseomyces glabratus [27] = experiment: Antifungal activity against Candida glabrata isolate 51916 expressing wild type Fks1p and Fks2p P667T mutant by CLSI method; type: functional; procedure, shortened: as §2
[28] = target: 1,3-beta-glucan synthase component FKS1 (Candida glabrata, UniProt E2GKZ4, D632E); experiment: Inhibition of Candida glabrata isolate 3169 1,3-beta-D-glucan synthase Fks1p D632E mutant/wild type Fks2p; design: species or system Nakaseomyces glabratus; procedure, shortened: as §3
Nakaseomyces glabratus [29] = experiment: Antifungal activity against Candida glabrata ATCC 90030 expressing wild type Fks1p and Fks2p by CLSI method; type: functional
Procedure, shortened: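 Broth microdilution MIC per CLSI M27-A3 in RPMI 1640 medium, also run in RPMI 1640 with 50% serum. Wild-type control strain. Caspofungin and micafungin dissolved in sterile distilled water and anidulafungin in 100% DMSO; stock solutions stored at −86°C. Geometric means used to compare MICs.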

Nakaseomyces glabratus [30] = experiment: Antifungal activity against Candida glabrata isolate 51916 expressing wild type Fks1p and Fks2p P667T mutant by CLSI method in presence of 50% human serum; type: functional; procedure, shortened: as §1
Nakaseomyces glabratus [31] = experiment: Antifungal activity against Candida glabrata isolate 42997 expressing Fks1p F625S mutant and wild type Fks2p by CLSI method; type: functional; procedure, shortened: as §2
Nakaseomyces glabratus [32] = experiment: Antifungal activity against Candida glabrata isolate 31498 expressing wild type Fks1p and Fks2p F659 deletion mutant by CLSI method in presence of 50% human serum; type: functional; procedure, shortened: as §1
Nakaseomyces glabratus [33] = experiment: Antifungal activity against Candida glabrata isolate 42031 expressing wild type Fks1p and Fks2p D666E mutant by CLSI method in presence of 50% human serum; type: functional; procedure, shortened: as §1
Nakaseomyces glabratus [34] = experiment: Antifungal activity against Candida glabrata isolate 218 expressing wild type Fks1p and Fks2p by CLSI method in presence of 50% human serum; type: functional; procedure, shortened: as §1

Chain of 1,3-beta-glucan synthase (Candida glabrata, UniProt F5BCZ9, P667T) (F5BCZ9 entry or part of it P667T): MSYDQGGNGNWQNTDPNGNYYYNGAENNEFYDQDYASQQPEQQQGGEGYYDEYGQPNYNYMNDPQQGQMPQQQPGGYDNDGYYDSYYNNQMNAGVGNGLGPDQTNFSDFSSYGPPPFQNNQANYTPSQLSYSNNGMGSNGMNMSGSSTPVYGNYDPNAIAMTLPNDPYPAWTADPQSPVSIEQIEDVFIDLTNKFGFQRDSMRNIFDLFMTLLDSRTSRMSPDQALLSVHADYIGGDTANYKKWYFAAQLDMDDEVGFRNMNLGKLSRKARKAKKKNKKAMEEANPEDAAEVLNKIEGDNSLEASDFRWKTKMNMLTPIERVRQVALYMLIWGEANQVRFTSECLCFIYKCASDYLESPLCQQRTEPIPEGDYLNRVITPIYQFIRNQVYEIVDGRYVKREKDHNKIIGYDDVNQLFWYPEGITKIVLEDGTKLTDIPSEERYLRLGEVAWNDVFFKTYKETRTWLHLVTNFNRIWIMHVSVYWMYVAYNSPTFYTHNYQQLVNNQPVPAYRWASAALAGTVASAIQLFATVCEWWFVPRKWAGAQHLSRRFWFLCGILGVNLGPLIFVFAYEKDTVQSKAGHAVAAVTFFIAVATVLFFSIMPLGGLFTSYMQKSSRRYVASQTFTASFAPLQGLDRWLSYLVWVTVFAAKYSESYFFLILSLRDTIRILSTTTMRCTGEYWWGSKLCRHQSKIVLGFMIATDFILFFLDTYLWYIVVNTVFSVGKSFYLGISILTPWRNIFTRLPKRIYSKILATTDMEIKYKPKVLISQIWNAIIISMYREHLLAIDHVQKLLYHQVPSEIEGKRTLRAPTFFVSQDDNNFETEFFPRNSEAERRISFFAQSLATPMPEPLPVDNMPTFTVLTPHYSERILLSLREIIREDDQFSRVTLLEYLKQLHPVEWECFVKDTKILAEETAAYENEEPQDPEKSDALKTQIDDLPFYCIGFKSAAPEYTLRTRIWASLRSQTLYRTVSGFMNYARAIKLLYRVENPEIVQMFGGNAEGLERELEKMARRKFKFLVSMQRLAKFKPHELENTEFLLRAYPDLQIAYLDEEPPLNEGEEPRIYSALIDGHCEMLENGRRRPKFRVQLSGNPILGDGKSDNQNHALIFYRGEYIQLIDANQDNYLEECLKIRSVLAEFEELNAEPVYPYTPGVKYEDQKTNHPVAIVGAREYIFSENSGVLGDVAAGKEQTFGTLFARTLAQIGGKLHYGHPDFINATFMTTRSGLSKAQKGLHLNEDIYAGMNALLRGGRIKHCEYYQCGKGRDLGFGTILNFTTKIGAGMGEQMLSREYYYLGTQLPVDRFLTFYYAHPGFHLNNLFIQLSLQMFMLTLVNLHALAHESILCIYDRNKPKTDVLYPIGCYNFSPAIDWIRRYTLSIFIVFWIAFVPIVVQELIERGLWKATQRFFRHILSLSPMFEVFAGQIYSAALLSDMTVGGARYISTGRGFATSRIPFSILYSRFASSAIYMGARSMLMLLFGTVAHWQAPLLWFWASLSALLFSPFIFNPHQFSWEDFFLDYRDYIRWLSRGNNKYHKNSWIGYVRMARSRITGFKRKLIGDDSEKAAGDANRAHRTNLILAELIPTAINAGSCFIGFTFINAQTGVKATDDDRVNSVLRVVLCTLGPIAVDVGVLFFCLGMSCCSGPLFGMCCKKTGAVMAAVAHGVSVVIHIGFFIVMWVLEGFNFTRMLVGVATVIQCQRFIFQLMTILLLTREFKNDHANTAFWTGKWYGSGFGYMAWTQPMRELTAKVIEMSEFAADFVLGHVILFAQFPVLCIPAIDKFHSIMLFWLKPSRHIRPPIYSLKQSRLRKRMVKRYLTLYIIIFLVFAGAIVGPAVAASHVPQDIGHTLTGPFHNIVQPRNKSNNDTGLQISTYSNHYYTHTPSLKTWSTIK
Chain of 1,3-beta-glucan synthase (Candida glabrata, UniProt F5BCZ9, F659S) (F5BCZ9 entry or part of it F659S): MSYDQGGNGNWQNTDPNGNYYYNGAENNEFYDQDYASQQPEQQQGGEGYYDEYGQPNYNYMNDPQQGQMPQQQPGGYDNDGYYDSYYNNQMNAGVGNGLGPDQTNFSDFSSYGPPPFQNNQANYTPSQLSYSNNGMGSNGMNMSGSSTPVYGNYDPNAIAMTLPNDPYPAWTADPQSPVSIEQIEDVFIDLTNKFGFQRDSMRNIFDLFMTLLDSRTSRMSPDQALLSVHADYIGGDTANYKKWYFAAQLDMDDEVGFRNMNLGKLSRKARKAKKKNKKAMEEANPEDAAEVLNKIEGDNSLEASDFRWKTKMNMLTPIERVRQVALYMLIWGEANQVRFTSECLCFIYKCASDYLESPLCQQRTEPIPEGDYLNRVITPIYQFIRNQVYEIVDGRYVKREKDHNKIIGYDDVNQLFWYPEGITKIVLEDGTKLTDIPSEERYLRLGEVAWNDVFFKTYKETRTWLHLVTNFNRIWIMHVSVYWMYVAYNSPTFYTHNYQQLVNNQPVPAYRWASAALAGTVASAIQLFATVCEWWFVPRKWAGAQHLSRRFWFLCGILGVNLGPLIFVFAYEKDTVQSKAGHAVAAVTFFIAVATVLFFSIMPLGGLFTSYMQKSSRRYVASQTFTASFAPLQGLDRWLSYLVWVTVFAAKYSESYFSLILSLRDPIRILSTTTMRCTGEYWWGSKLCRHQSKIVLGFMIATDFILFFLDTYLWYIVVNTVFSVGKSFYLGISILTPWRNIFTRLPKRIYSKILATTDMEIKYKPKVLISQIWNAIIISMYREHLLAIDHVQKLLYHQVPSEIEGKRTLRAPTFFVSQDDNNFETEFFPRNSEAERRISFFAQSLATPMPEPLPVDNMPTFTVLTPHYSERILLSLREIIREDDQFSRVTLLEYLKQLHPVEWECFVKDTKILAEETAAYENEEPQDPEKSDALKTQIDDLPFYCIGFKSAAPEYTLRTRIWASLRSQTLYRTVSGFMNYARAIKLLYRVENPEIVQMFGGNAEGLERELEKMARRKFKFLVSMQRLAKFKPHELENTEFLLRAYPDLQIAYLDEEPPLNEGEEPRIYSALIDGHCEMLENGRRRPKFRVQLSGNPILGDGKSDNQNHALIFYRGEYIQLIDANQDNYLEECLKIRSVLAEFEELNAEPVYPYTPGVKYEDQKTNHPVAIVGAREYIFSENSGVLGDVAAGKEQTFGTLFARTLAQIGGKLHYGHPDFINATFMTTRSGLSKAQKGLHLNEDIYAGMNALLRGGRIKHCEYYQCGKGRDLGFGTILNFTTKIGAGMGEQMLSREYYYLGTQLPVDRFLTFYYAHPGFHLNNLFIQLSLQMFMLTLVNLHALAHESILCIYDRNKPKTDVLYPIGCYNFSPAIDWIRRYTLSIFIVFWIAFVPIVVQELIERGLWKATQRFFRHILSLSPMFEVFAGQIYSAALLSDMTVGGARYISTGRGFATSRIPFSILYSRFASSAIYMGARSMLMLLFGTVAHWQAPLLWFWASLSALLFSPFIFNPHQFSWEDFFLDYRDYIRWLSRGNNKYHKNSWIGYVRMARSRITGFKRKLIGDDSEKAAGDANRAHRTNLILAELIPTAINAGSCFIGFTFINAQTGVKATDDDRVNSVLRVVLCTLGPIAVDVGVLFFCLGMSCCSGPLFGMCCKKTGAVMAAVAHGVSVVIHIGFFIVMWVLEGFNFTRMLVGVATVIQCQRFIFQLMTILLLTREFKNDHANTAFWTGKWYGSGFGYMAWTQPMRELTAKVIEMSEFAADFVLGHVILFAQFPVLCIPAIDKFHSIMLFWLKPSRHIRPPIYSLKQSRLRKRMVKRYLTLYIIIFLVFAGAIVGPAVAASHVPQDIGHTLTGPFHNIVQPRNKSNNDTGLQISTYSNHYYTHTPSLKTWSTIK

With `CCCCCOc1ccc(-c2ccc(-c3ccc(C(=O)N[C@H]4C[C@@H](O)[C@@H](O)NC(=O)[C@@H]5[C@@H](O)[C@@H](C)CN5C(=O)[C@H]([C@@H](C)O)NC(=O)[C@H]([C@H](O)[C@@H](O)c5ccc(O)cc5)NC(=O)[C@@H]5C[C@@H](O)CN5C(=O)[C@H]([C@@H](C)O)NC4=O)cc3)cc2)cc1` [ANIDULAFUNGIN] ({pTerphenylCO(4''-OnC5H11)}-[Orn(4R-OH,5R-OH)]T[Hyp][hTyr(3S-OH,4S-OH)]T[Pro(3S-OH,4S-Me)]; lactam 1-C) as the compound, how does the Ratio IC50 (Nakaseomyces glabratus [1]) read?
The Ratio IC50 was 54.

What about the MIC (Nakaseomyces glabratus [2]) of the same compound?
The MIC was 0.5 µg/mL.

And the MIC (Nakaseomyces glabratus [3])?
Its MIC is 2 µg/mL (≈ 1.75 µM).

And the MIC (Nakaseomyces glabratus [4])?
The MIC was 8 µg/mL.

And the MIC (Nakaseomyces glabratus [5])?
Its MIC is 8 µg/mL.

What about the IC50 (1,3-beta-glucan synthase [6]) of the same compound?
Its IC50 is 74.7 nM.

And the MIC (Nakaseomyces glabratus [7])?
Its MIC is 0.25 µg/mL (≈ 0.219 µM).

What about the MIC (Nakaseomyces glabratus [8]) of the same compound?
The MIC was 1 µg/mL (≈ 0.877 µM).

What about the MIC (Nakaseomyces glabratus [9]) of the same compound?
The MIC was 8 µg/mL.

What about the IC50 (1,3-beta-glucan synthase [10]) of the same compound?
Its IC50 is 112 nM.

And the MIC (Nakaseomyces glabratus [11])?
The MIC was 4 µg/mL (≈ 3.51 µM).

What about the MIC (Nakaseomyces glabratus [12]) of the same compound?
Its MIC is 4 µg/mL (≈ 3.51 µM).

What about the MIC (Nakaseomyces glabratus [13]) of the same compound?
The MIC was 4 µg/mL (≈ 3.51 µM).

What about the MIC (Nakaseomyces glabratus [14]) of the same compound?
Its MIC is 1 µg/mL (≈ 0.877 µM).

And the IC50 (1,3-beta-glucan synthase [15])?
Its IC50 is 87.3 nM.

And the MIC (Nakaseomyces glabratus [16])?
Its MIC is 4 µg/mL.

And the MIC (Nakaseomyces glabratus [17])?
The MIC was 8 µg/mL.

And the IC50 [18]?
The IC50 was 89.3 nM.

And the MIC (Nakaseomyces glabratus [19])?
Its MIC is 1 µg/mL (≈ 0.877 µM).

And the IC50 (1,3-beta-glucan synthase [20])?
Its IC50 is 753 nM.

What about the IC50 [21] of the same compound?
The IC50 was 97 nM.

And the MIC (Nakaseomyces glabratus [22])?
Its MIC is 2 µg/mL (≈ 1.75 µM).

What about the IC50 [23] of the same compound?
The IC50 was 1.25 ng/mL (≈ 0.0011 µM).

And the MIC (Nakaseomyces glabratus [24])?
The MIC was 16 µg/mL.

What about the IC50 [25] of the same compound?
Its IC50 is 160 ng/mL (≈ 0.14 µM).

What about the MIC (Nakaseomyces glabratus [26]) of the same compound?
Its MIC is 8 µg/mL.

What about the MIC (Nakaseomyces glabratus [27]) of the same compound?
Its MIC is 1.59 µg/mL (≈ 1.39 µM).

And the IC50 [28]?
The IC50 was 133 nM.

And the MIC (Nakaseomyces glabratus [29])?
Its MIC is 0.06 µg/mL (≈ 0.0526 µM).

And the MIC (Nakaseomyces glabratus [30])?
The MIC was 8 µg/mL.

What about the MIC (Nakaseomyces glabratus [31]) of the same compound?
Its MIC is 2 µg/mL (≈ 1.75 µM).

And the MIC (Nakaseomyces glabratus [32])?
The MIC was 8 µg/mL.

What about the MIC (Nakaseomyces glabratus [33]) of the same compound?
The MIC was 4 µg/mL.

What about the MIC (Nakaseomyces glabratus [34]) of the same compound?
The MIC was 0.5 µg/mL.
